From ChEMBL document CHEMBL1150393, “Evaluation of radiolabeled (hetero)aromatic analogues of N-(2-diethylaminoethyl)-4-iodobenzamide for imaging and targeted radionuclide therapy of melanoma” (J Med Chem, 2008)

How the values were obtained:
Conditions in all cases: in vivo
[1] = Drug excretion in mouse B16-F0 cells bearing C57BL/6 mouse urine at 0.74 to 0.92 MBq, iv after 72 hrs; format: ADME, organism-based
Method in brief: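 Urine was collected from two B16-F0 tumour-bearing C57BL6 mice for up to 72 h after iv tail-vein injection of the [¹²⁵I]-labelled compound (0.1 µmol). Samples were counted to give cumulative urinary excretion as %ID.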

[2] = Biodistribution in tumor of C57BL/6 mouse bearing mouse B16-F0 cells at 0.74 to 0.92 MBq, iv after 1 hr; format: ADME, organism-based, Neoplasm
Method in brief: (§1)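 [¹²⁵I]-labelled compound given iv by tail vein (0.1 µmol per mouse) to male C57BL6 mice bearing s.c. B16-F0 flank tumours (5 × 10⁵ cells in PBS). Two mice per time point were killed by CO₂, frozen in liquid nitrogen and cut into 40 µm cryosections, eight slices per mouse. Slice radioactivity was read on a multiwire proportional counter, converted to kBq/g and reported as %ID/g.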

[3] = Biodistribution in tumor of C57BL/6 mouse bearing mouse B16-F0 cells at 0.74 to 0.92 MBq, iv after 3 hrs; format: ADME, organism-based, Neoplasm; method in brief: as §1
[4] = Biodistribution in tumor of C57BL/6 mouse bearing mouse B16-F0 cells at 0.74 to 0.92 MBq, iv after 6 hrs; format: ADME, organism-based, Neoplasm; method in brief: as §1
[5] = Biodistribution in tumor of C57BL/6 mouse bearing mouse B16-F0 cells at 0.74 to 0.92 MBq, iv after 24 hrs; format: ADME, organism-based, Neoplasm; method in brief: as §1
[6] = Ratio of drug level in tumor to liver of C57BL/6 mouse bearing mouse B16-F0 cells at 0.74 to 0.92 MBq, iv after 1 hr; format: ADME, organism-based
Method in brief: (§2)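 Tumour and organ radioactive concentrations came from whole-body cryosection counting (40 µm slices, eight per mouse, two mice per time) after tail-vein injection of the [¹²⁵I]-labelled compound (0.1 µmol) into male C57BL6 mice bearing s.c. B16-F0 melanoma. Each value is the ratio of the tumour concentration to the organ concentration.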

[7] = Ratio of drug level in tumor to lung of C57BL/6 mouse bearing mouse B16-F0 cells at 0.74 to 0.92 MBq, iv after 1 hr; format: ADME, organism-based; method in brief: as §2
[8] = Ratio of drug level in tumor to brain of C57BL/6 mouse bearing mouse B16-F0 cells at 0.74 to 0.92 MBq, iv after 1 hr; format: ADME, organism-based; method in brief: as §2
[9] = Ratio of drug level in tumor to brain of C57BL/6 mouse bearing mouse B16-F0 cells at 0.74 to 0.92 MBq, iv after 3 hrs; format: ADME, organism-based; method in brief: as §2
Brain = assay: Biodistribution in brain of C57BL/6 mouse bearing mouse B16-F0 cells at 0.74 to 0.92 MBq, iv after 1 hr; format: ADME, organism-based
Method in brief: (§3)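 Male C57BL6 mice with s.c. left-flank B16-F0 melanoma (5 × 10⁵ cells in PBS). Two mice per time point frozen in liquid nitrogen after CO₂ sacrifice. Eight 40 µm whole-body cryosections per mouse read by multiwire proportional counter. cpm/mm² converted to kBq/g and expressed as %ID/g.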

[10] = Biodistribution in intestinal content of C57BL/6 mouse bearing mouse B16-F0 cells at 0.74 to 0.92 MBq, iv after 1 hr; format: ADME, organism-based; method in brief: as §3
[11] = Biodistribution in intestinal content of C57BL/6 mouse bearing mouse B16-F0 cells at 0.74 to 0.92 MBq, iv after 3 hrs; format: ADME, organism-based; method in brief: as §3
[12] = Biodistribution in Stomach content of C57BL/6 mouse bearing mouse B16-F0 cells at 0.74 to 0.92 MBq, iv after 3 hrs; format: ADME, organism-based; method in brief: as §3
[13] = Biodistribution in Stomach content of C57BL/6 mouse bearing mouse B16-F0 cells at 0.74 to 0.92 MBq, iv after 6 hrs; format: ADME, organism-based; method in brief: as §3
Liver [14] = assay: Biodistribution in liver of C57BL/6 mouse bearing mouse B16-F0 cells at 0.74 to 0.92 MBq, iv after 1 hr; format: ADME, organism-based; method in brief: as §3
Liver [15] = assay: Biodistribution in liver of C57BL/6 mouse bearing mouse B16-F0 cells at 0.74 to 0.92 MBq, iv after 6 hrs; format: ADME, organism-based; method in brief: as §3
Muscle tissue = assay: Biodistribution in muscle of C57BL/6 mouse bearing mouse B16-F0 cells at 0.74 to 0.92 MBq, iv after 3 hrs; format: ADME, organism-based; method in brief: as §3
Pancreas = assay: Biodistribution in pancreas of C57BL/6 mouse bearing mouse B16-F0 cells at 0.74 to 0.92 MBq, iv after 1 hr; format: ADME, organism-based; method in brief: as §3
Lung = assay: Biodistribution in lung of C57BL/6 mouse bearing mouse B16-F0 cells at 0.74 to 0.92 MBq, iv after 3 hrs; format: ADME, organism-based; method in brief: as §3
Spleen [16] = assay: Biodistribution in spleen of C57BL/6 mouse bearing mouse B16-F0 cells at 0.74 to 0.92 MBq, iv after 1 hr; format: ADME, organism-based; method in brief: as §1
Spleen [17] = assay: Biodistribution in spleen of C57BL/6 mouse bearing mouse B16-F0 cells at 0.74 to 0.92 MBq, iv after 3 hrs; format: ADME, organism-based; method in brief: as §1
Spleen [18] = assay: Biodistribution in spleen of C57BL/6 mouse bearing mouse B16-F0 cells at 0.74 to 0.92 MBq, iv after 6 hrs; format: ADME, organism-based; method in brief: as §1
Kidney [19] = assay: Biodistribution in kidney of C57BL/6 mouse bearing mouse B16-F0 cells at 0.74 to 0.92 MBq, iv after 1 hr; format: ADME, organism-based; method in brief: as §3
Kidney [20] = assay: Biodistribution in kidney of C57BL/6 mouse bearing mouse B16-F0 cells at 0.74 to 0.92 MBq, iv after 6 hrs; format: ADME, organism-based; method in brief: as §3
Blood [21] = assay: Biodistribution in blood of C57BL/6 mouse bearing mouse B16-F0 cells at 0.74 to 0.92 MBq, iv after 1 hr; format: ADME, organism-based; method in brief: as §3
Blood [22] = assay: Biodistribution in blood of C57BL/6 mouse bearing mouse B16-F0 cells at 0.74 to 0.92 MBq, iv after 6 hrs; format: ADME, organism-based; method in brief: as §3
[23] = Biodistribution in uvea of C57BL/6 mouse bearing mouse B16-F0 cells at 0.74 to 0.92 MBq, iv after 1 hr; format: ADME, organism-based, Uveal tract; method in brief: as §1
[24] = Biodistribution in uvea of C57BL/6 mouse bearing mouse B16-F0 cells at 0.74 to 0.92 MBq, iv after 3 hrs; format: ADME, organism-based, Uveal tract; method in brief: as §1
[25] = Biodistribution in uvea of C57BL/6 mouse bearing mouse B16-F0 cells at 0.74 to 0.92 MBq, iv after 72 hrs; format: ADME, organism-based, Uveal tract; method in brief: as §1
[26] = Biodistribution in intestinal content of C57BL/6 mouse bearing mouse B16-F0 cells at 0.74 to 0.92 MBq, iv after 24 hrs; format: ADME, organism-based; method in brief: as §3
Thyroid gland [27] = assay: Biodistribution in thyroid of C57BL/6 mouse bearing mouse B16-F0 cells at 0.74 to 0.92 MBq, iv after 3 hrs; format: ADME, organism-based; method in brief: as §1
Thyroid gland [28] = assay: Biodistribution in thyroid of C57BL/6 mouse bearing mouse B16-F0 cells at 0.74 to 0.92 MBq, iv after 6 hrs; format: ADME, organism-based; method in brief: as §1
[29] = Ratio of drug level in tumor to liver of C57BL/6 mouse bearing mouse B16-F0 cells at 0.74 to 0.92 MBq, iv after 24 hrs; format: ADME, organism-based; method in brief: as §2
Liver [30] = assay: Biodistribution in liver of C57BL/6 mouse bearing mouse B16-F0 cells at 0.74 to 0.92 MBq, iv after 24 hrs; format: ADME, organism-based; method in brief: as §3

Compound	Activity [1] [%]	Drug uptake [2] [% ID/g]	Drug uptake [3] [% ID/g]	Drug uptake [4] [% ID/g]	Drug uptake [5] [% ID/g]	Ratio [6]	Ratio [7]	Ratio [8]	Ratio [9]	Drug uptake (Brain) [% ID/g]	Drug uptake [10] [% ID/g]	Drug uptake [11] [% ID/g]	Drug uptake [12] [% ID/g]	Drug uptake [13] [% ID/g]	Drug uptake (Liver [14]) [% ID/g]	Drug uptake (Liver [15]) [% ID/g]	Drug uptake (Pancreas) [% ID/g]	Drug uptake (Lung) [% ID/g]	Drug uptake (Spleen [16]) [% ID/g]	Drug uptake (Kidney [19]) [% ID/g]	further results
CCN(CC)CCNC(=O)c1ccc2cc([125I])ccc2c1.Cl	43.7	13	11.4	9	7	1.37	1.1	2.97	14.6	4.37	7.82	25.85	24.69	10.79	9.46	2.73	10.18	4.43	9.7	13.3	Drug uptake (Muscle tissue): 0.83 % ID/g; Drug uptake (Spleen [17]): 2.59 % ID/g; Drug uptake (Spleen [18]): 8.05 % ID/g; Drug uptake (Kidney [20]): 3.07 % ID/g; Drug uptake (Blood [21]): 2.97 % ID/g; Drug uptake (Blood [22]): 1.74 % ID/g; Drug uptake [23]: 13.21 % ID/g; Drug uptake [24]: 13.9 % ID/g; Drug uptake [25]: 7.84 % ID/g
CCN(CC)CCNC(=O)c1ccc2cncc([125I])c2n1.Cl.Cl	68.9	23.2	13.9	11.4	8.4	5.92	9.86	27.14	32.18	0.35	32.83	47.65	9.76	9.17	3.92	1.49	1.78	1.87	5.38	4.01	Drug uptake [26]: 0.82 % ID/g; Drug uptake (Muscle tissue): 0.43 % ID/g; Drug uptake (Spleen [17]): 0.93 % ID/g; Drug uptake (Kidney [20]): 1.2 % ID/g; Drug uptake (Blood [21]): 2.21 % ID/g; Drug uptake (Blood [22]): 1.36 % ID/g; Drug uptake (Thyroid gland [27]): 41.44 % ID/g; Drug uptake (Thyroid gland [28]): 56.95 % ID/g; Drug uptake [23]: 24.11 % ID/g; Drug uptake [24]: 20.3 % ID/g; Drug uptake [25]: 13.06 % ID/g
CCN(CC)CCNC(=O)c1cc2c([125I])cccc2cn1.Cl.Cl	49.9	7.3	7.1	7.9	7.1	1.88	1.96	24.23	79.11	0.3	42.97	68.64	19.05	28.44	3.86	1.54	2.39	2.76	2.83	4.62	Ratio [29]: 16.4; Drug uptake [26]: 1.7 % ID/g; Drug uptake (Liver [30]): 0.43 % ID/g; Drug uptake (Muscle tissue): 0.43 % ID/g; Drug uptake (Kidney [20]): 2.11 % ID/g; Drug uptake (Blood [21]): 2.15 % ID/g; Drug uptake (Blood [22]): 2.17 % ID/g; Drug uptake (Thyroid gland [27]): 35.71 % ID/g; Drug uptake (Thyroid gland [28]): 48.93 % ID/g; Drug uptake [23]: 18.08 % ID/g; Drug uptake [24]: 13.87 % ID/g; Drug uptake [25]: 9.73 % ID/g
CCN(CC)CCNC(=O)c1ccc([125I])nc1.Cl.Cl	67.3	15.5	9.3	7	2.7	3.01	2.04	24.2	42.14	0.64	13.44	4.94	42.71	50.21	5.14	2.09	3.94	3.96	5.44	6.08	Drug uptake (Spleen [17]): 2.68 % ID/g; Drug uptake (Spleen [18]): 2.35 % ID/g; Drug uptake (Kidney [20]): 3.5 % ID/g; Drug uptake (Blood [21]): 6.67 % ID/g; Drug uptake (Blood [22]): 3.71 % ID/g; Drug uptake (Thyroid gland [27]): 59.09 % ID/g; Drug uptake (Thyroid gland [28]): 7.92 % ID/g; Drug uptake [23]: 16.66 % ID/g; Drug uptake [24]: 12.69 % ID/g; Drug uptake [25]: 2.54 % ID/g
